Screening results: PubChem, Johns Hopkins Ion Channel Center
MrgX1 allo act: human MrgX1 positive allosteric modulation, primary screen. Q96LB2. MrgX1-HEK293, Fluo-4 calcium flux, FDSS; active compounds read high. B-score at 10 µM. 310,000 compounds, 0.63% hits;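 active = plate-corrected calcium response at least 3 library SD above typical, normal starting fluorescence, not activating the receptor alone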;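 also: compound read alongside a low EC10 to EC30 dose of BAM8-22 agonist; peak minus trough fluorescence over baseline measured at the second addition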
Target sequence (Q96LB2 whole entry, looked up): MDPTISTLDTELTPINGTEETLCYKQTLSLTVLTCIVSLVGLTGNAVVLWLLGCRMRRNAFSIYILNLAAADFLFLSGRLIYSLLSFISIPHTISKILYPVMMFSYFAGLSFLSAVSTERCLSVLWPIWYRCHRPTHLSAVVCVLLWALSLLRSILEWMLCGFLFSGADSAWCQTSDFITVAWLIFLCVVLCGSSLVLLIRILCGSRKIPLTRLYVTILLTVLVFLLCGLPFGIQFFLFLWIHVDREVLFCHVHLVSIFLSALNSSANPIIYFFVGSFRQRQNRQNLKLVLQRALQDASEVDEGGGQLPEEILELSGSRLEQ
MrgX1 agonist: activates human MrgX1 receptor signaling | Q96LB2 | MrgX1-HEK293 cells, Fluo-4 calcium fluorescence, agonist mode; active compounds read high | B-score at 10 µM | 310,000 compounds, 0.44% hits | AID 588627;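 active = calcium response B-score plate-corrected fluorescence ratio at least 3 library SD, with starting fluorescence B-score inside 5 SD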
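Assay system: MrgX1-expressing HEK293 cells / Amount: fifteen thousand cells per well / Doses: test compound in the initial addition of three / Timing: cells plated overnight, dye loaded 0.5 h 37 °C, 0.5 h room temperature / Technique: kinetic calcium dye fluorescence, Fluo-4 NW / Control set: positive and negative controls per plate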
MrgX1 antag: antagonists of human MrgX1 receptor; Q96LB2; MRGX1-HEK293 calcium flux, Fluo-4, BAM8-22 antagonism; active compounds read low; B-score at 10 µM; 310,000 compounds, 1.3% hits;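 active = calcium-response B-score plate-corrected more than 3 library SD below zero, starting fluorescence within 5 deviations, no agonist response on first addition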;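 also: peak minus trough fluorescence over baseline after final BAM8-22 challenge near maximal dose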
RGS4 pot: RGS4 potentiation or activation. HEK293 M3R/inducible RGS4, carbachol calcium flux Fluo4; active compounds read low. B-score at 10 µM. 310,000 compounds, 0.92% hits. AID 463111;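 active = B-score of the integrated calcium signal more than 4 SD below the library mean, with starting fluorescence not abnormally high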;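 also: negative B-score means reduced calcium response which marks RGS4 activation or potentiation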
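Material: Inducible-RGS4 HEK293 cells carrying M3 receptor; also added: carbachol at ECmax as muscarinic agonist stimulus; incubation: compound preincubation 20 min at room temperature before agonist; signal: Fluo4-AM (2 µM) calcium-flux fluorescence, kinetic read; measure: integrated calcium ratio converted to B score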
RGS4 block: human RGS4 inhibition; P49798; HEK293 M3R/RGS4 inducible, Fluo-4 calcium flux; active compounds read high; triggered by carbachol at its EC20; B-score at 10 µM; 310,000 compounds, 0.45% hits;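 active = B-score, a plate-corrected calcium signal, over three deviations above library mean, with baseline fluorescence within five deviations of library mean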;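 also: RGS4 expression induced by doxycycline in cells with stable M3 receptor; B-score is computed from the integrated fluorescence ratio over baseline after carbachol; higher B-score means a larger calcium signal and so more RGS4 inhibition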
Target sequence (P49798 whole entry, looked up): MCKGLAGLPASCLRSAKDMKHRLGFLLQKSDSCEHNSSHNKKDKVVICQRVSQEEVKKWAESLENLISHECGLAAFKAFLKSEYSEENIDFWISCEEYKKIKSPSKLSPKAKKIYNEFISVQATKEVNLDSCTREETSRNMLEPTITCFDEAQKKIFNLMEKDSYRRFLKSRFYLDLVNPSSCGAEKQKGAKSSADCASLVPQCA
Each line names hits and unclear results; the compound was inactive in the other large screens. In the library only some 3.5% were active in any assay of this set; here they are far more common.

COc1ccc(/C=C(/C(=O)c2ccc(Cl)cc2Cl)n2cncn2)cc1	MrgX1 agonist 34.9
NC(=O)C1(N2CCCCC2)CCN(C(=S)Nc2ccc(F)c(Cl)c2)CC1	none
O=[N+]([O-])c1ccc(S(=O)(=O)Nc2ccc(-c3ccc(N4CCCC4)nn3)cc2)cc1	MrgX1 allo act 6.7
CCCCCNc1c(C(=O)OCC)c(=O)[nH]c2ccccc12	none
C/C(=N/NC(=O)C(C)n1nc(C)c([N+](=O)[O-])c1C)c1ccc(OCC(N)=O)cc1 (stereo unspecified)	none
CC1(C)Cc2noc(N)c2C(C)(C)N1O	MrgX1 antag -6.3
Cc1nn(CC(=O)Nc2ccc(C(C)C)cc2)c(C)c1[N+](=O)[O-]	MrgX1 antag -7.1
N#C/C(=C\c1c[nH]c2ccccc12)C(=O)NC1CCCC1	none
O=C(/C=C/c1ccco1)OCC1CCCN2CCCCC12 (stereo unspecified)	RGS4 pot -7
Cc1c(-n2cc(C(=O)c3cc(Cl)ccc3O)cc(C#N)c2=O)c(=O)n(-c2ccccc2)n1C	MrgX1 allo act 7.8
CCOc1cc2[nH]c(=O)n(CCCC(=O)N(C)Cc3ccccc3)c(=O)c2cc1OCC	MrgX1 allo act 7.9
COc1ccc(CCNC(=O)c2ccc(CN3CCC(Cc4ccccc4)CC3)cc2)cc1OC	MrgX1 antag -5.2
O=C(NC1(C(F)(F)F)N=C2SCCN2C1=O)c1cccnc1 (stereo unspecified)	none
CCOC(=O)C1CCN(c2ncnc3c2cnn3-c2ccc(Cl)cc2)CC1	none
O=C(CSc1nnnn1-c1cccc2c1CCCC2)N1CCCCC1	none
CCn1ccnc1CN1CCN(CC(C)C)C(CCO)C1 (stereo unspecified)	none
Cc1nn(-c2ccccc2)c(Cl)c1/C=N/NC(=O)c1ccc(NS(=O)(=O)c2cccs2)cc1	MrgX1 allo act 11
Cc1cc(C)n(-c2ccc(C(F)(F)F)cc2[N+](=O)[O-])n1	RGS4 pot -9.29
Cc1ccc(C2(c3ccc(C)cc3)CC2C(=O)Nc2ccc([N+](=O)[O-])cc2O)cc1 (stereo unspecified)	MrgX1 antag -4.5
Cc1ccc(C(=O)OCCc2sc[n+](Cc3ccccc3)c2C)cc1	RGS4 pot -9.1
O=C(COc1ccccc1Cl)NNC(=O)c1ccc2nc[nH]c2c1	none
COCCCNC(=O)CN1C(=O)COc2ccc(S(=O)(=O)N3CCCCCC3)cc21	none
CC(C)N1C(=O)S/C(=C/c2ccc(Sc3nc4ccccc4[nH]3)o2)C1=O	MrgX1 antag -7
Cc1cccc2cc(C(c3nnnn3CC3CCCO3)N3CCc4ccccc4C3)c(=O)[nH]c12 (stereo unspecified)	MrgX1 antag -5.1 (no result: RGS4 pot, RGS4 block)
O=C(Nc1ccc(N2CCOCC2)cc1)c1cn2ccccc2n1	none
Cc1ccc(-c2nc3ccc(Cl)cc3c(=O)n2O)cc1	MrgX1 agonist 37
COCCCN=C1NN=C(c2cc(C)n(Cc3ccco3)c2C)CS1	MrgX1 allo act 10
C=CCNC(=S)N/N=C1\CCS(=O)(=O)c2ccccc21	none
NC(=O)Cn1nc([N+](=O)[O-])nc1Oc1ccccc1C(=O)N1CCOCC1	MrgX1 antag -4.6
O=C(Oc1ccc(Br)cc1C(=S)N1CCOCC1)c1ccc([N+](=O)[O-])cc1[N+](=O)[O-]	RGS4 pot -7.5
O=C(Cn1ccnc1[N+](=O)[O-])NCc1ccccc1	RGS4 pot -7.7
COc1ccc(NC(=O)CSc2nnc(Cn3nnc4ccccc43)n2C)cc1	none (no result: RGS4 pot, RGS4 block)
CCCCCCCCCCCC(=O)c1c(O)cccc1O	RGS4 pot -9.2
C=CCN1C(=O)N(c2ccccc2)C(=O)C1CC(=O)Nc1ccc(OC)cc1 (stereo unspecified)	none
CCOc1ccc(NC(=S)NC(C)c2cccs2)cc1 (stereo unspecified)	none
Cc1nc2sc(C(=O)c3ccccc3)c(N)c2c(C)c1C	none
Cc1ccc(SCCNC(=O)c2ccc(C)c([N+](=O)[O-])c2)cc1	RGS4 pot -7
Clc1ccc(OCCN2CCOCC2)cc1	none
O=C(c1ccc2c(=O)n3c(nc2c1)CCCCC3)N1CCN(c2ccccc2)CC1	none
CC(=O)N1CCOc2ccc(S(=O)(=O)NCCc3cccc(C)c3)cc21	none
C[N+]1(C)CCC(=C2c3ccccc3CC(=O)c3sccc32)CC1	RGS4 pot -8.3
COc1ccc(-n2ccnc2SCC(=O)Nc2ccc(OC)cc2OC)cc1	none
CN(CC(=O)Nc1c(Cl)cccc1Cl)C(=O)c1cc(-c2cccs2)nn1-c1ccccc1	none
Cc1ccc(OCC(=O)NC2CCS(=O)(=O)C2)c([N+](=O)[O-])n1 (stereo unspecified)	none
O=C1C=CC(=O)N1CCNc1ncc(C(F)(F)F)cc1Cl	RGS4 pot -7.9 (no result: MrgX1 allo act, MrgX1 agonist, MrgX1 antag)
Cc1cc(NC(=O)CSCC(=O)OC(C)C(=O)c2cc(C)c(C)cc2C)no1 (stereo unspecified)	none
O=C(N/N=C/c1ccc(-c2ccc(Cl)c(C(=O)O)c2)o1)c1cc2c(ccc3ccccc32)o1	MrgX1 antag -9.81
O=C1CC(c2ccccc2)CC(O)=C1C=NCCc1ccccc1 (stereo unspecified)	MrgX1 allo act 11
O=C(NCc1ccco1)C1CCCN(S(=O)(=O)c2ccc(Br)cc2)C1 (stereo unspecified)	none
CS(=O)(=O)C1=NSC2=NC(=O)/C(=C\c3ccc(OC(=O)c4ccco4)c(Br)c3)C(=N)N21	MrgX1 allo act 17
COc1cc2c(cc1NC(=S)Nc1cccc(C(F)(F)F)c1)oc1ccccc12	MrgX1 antag -5.69
O=C(N/N=C/c1ccc2cccc(OCc3ccccc3)c2n1)c1ccc(Cl)cc1	RGS4 pot -9.9
O=C(CN(Cc1ccc(F)cc1)C(=O)Cn1nnc2ccccc21)NCC1CCCO1 (stereo unspecified)	MrgX1 allo act 17
CC(=O)NC1C(Oc2cccc(C)c2)OC2COC(c3ccco3)OC2C1O (stereo unspecified)	RGS4 pot -7.34
C/C(=N/N=C(/N)SCc1ccccc1)C(C)(C)C	MrgX1 allo act 9.9
COc1ccc(CNCc2c(F)cccc2F)cc1OC	none
COc1cc2c(cc1NC(=S)Nc1cccc3ccccc13)oc1ccccc12	none
CCOc1ccc(/C=C2/C(=O)N(c3ccc(OC)cc3)C(=S)N2CC(=O)OC)cc1OCC	MrgX1 antag -6.4
CC(CCc1ccccc1)NCc1cccc2ccccc12 (stereo unspecified)	none
CCCn1c2ccccc2c2cnn(CC(=O)N3CCN(C4CCCCC4)CC3)c(=O)c21	none
O=c1ccc(-c2ccccc2)no1	none
N#Cc1c(-c2ccccc2F)cc(C2CC2)nc1SCC(=O)c1cccs1	none
Cc1ccc(N2CCN(S(=O)(=O)c3ccc4c(c3)NC(=O)C(C)C(=O)N4)CC2C)cc1 (stereo unspecified)	MrgX1 antag -7.6
S=C(NCC1CCCO1)N1CCN(Cc2ccccc2)CC1 (stereo unspecified)	none
COc1cc(/C=N/n2cc(-c3ccccc3)[nH]c2=S)cc(OC)c1O	MrgX1 allo act 11
